High-throughput results: PubChem BioAssay, several laboratories
PG9 binder: small molecules binding HIV-1 gp120 antibody PG9; inhibition, % at 6.7 µM; TR-FRET gp120-PG9 antibody binding; 360,000 tested, 0.43% active; in the data active = inhibition above about 8.5%
NR2E3 ag-1: NR2E3 (human) agonism; GST-NR2E3/biotin-RetCOR TR-FRET, 1536-well; AID 2300; inhibition of corepressor binding, % at 4.78 µM; 320,000 tested, 0.12% active;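 active = percent inhibition above the cutoff of mean plus 3 SD of all tested compounds, set per screening campaign, cut at about 20% in these data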
Target sequence (Q9Y5X4 whole entry, looked up): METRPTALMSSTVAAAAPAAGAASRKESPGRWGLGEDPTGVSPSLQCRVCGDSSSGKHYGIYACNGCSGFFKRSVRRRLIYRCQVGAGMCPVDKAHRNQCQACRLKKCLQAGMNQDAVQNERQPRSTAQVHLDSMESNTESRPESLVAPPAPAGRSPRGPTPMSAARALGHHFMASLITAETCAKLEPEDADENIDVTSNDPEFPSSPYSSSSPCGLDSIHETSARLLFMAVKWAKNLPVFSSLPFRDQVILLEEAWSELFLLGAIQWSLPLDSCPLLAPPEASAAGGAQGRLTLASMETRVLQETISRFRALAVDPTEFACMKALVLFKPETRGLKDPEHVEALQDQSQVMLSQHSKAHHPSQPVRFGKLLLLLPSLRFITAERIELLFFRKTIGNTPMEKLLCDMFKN
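system = GST-tagged NR2E3 plus biotinylated RetCOR corepressor | input = 1.35 nM GST-NR2E3 | also added = 7 nM biotin-RetCOR | schedule = 5 h incubation at 4 °C | measured by = TR-FRET with europium anti-GST and streptavidin-D2, 340 nm excitation | read-out = percent loss of FRET ratio relative to control wells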
NR1D1 modulator: modulates human Rev-erb alpha binding to DNA | 370,000 tested, 0.79% active | AID 1259318 | P20393 | activity, % at 10 µM | Rev-erbα–FITC-DNA binding, fluorescence polarization, 90 min;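 active = activity above about 14%, limit read from the data; passing the limit was not always enough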
NR2E3 ag-2: human photoreceptor-specific nuclear receptor agonism; inhibition of corepressor binding, % at 3.98 µM; 360,000 tested, 0.35% active; Q9Y5X4; CHO-S Gal4-NCOR/VP16-NR2E3 two-hybrid, luciferase;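 active = inhibition above the mean of all tested compounds plus 3 SD, cut at about 70% in these data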;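 also: higher means lower luciferase signal from less NR2E3 corepressor binding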
Rev-erbA confirm: confirmation of modulators of human Rev-erb alpha DNA binding; shares compounds with NR1D1 modulator; Rev-erb alpha FITC-DNA binding, fluorescence polarization, 90 min; activation, % at 25 µM; 3,000 tested, 61% active; AID 1259319;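 active = activation at or above a set limit, or at least 3 SD above the negative control mean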
RORg counter: affects RORgamma DNA binding in a Rev-erb alpha counter-screen; shares compounds with NR1D1 modulator; purified RORgamma protein-FITC-DNA binding, fluorescence polarization; IC50, µM; 910 tested, 8% active;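 active = Compounds whose fitted half-maximal concentration for disrupting protein-DNA binding is below 10 micromolar; the record names Rev-erb in its text, so the target is in doubt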
Hits are given with their value; n = inactive; x = no result given; ! = not confirmed by another sample. Compounds with a hit are over-represented: about 1.5% of the library has one in this group of screens.

SMILES	PG9 binder	NR2E3 ag-1	NR1D1 modulator	NR2E3 ag-2	Rev-erbA confirm	others
COc1ccc(CC(=O)OCc2cc3cccc(C)c3[nH]c2=O)cc1	x	n	n	n	x
Cc1cc(C)c(C#N)c(SCCS(=O)(=O)c2ccc(C(C)(C)C)cc2)n1	n	n	24	n	n
CCOC(=O)c1sc(=NC(=O)c2ccco2)n(C)c1C	n	n	n	n	x
Cc1nn(CCC(=O)NNC(=O)Nc2ccc(F)cc2)c(C)c1[N+](=O)[O-]	x	x	n	x	x
Cc1cc(=O)[nH]c(SCC(=O)c2ccc(C(C)C)cc2)n1	n	n	n	n	x
Nc1[nH]c(C(=O)c2ccccc2)c(-c2cccc3ccccc23)c1C(=O)c1c(-c2ccccc2)[nH]c2ccccc12	x	x	n	x	x
Cc1nc(N2CCN(c3ccccn3)CC2)c2c(C)c(C(=O)Nc3c(F)cc(F)cc3Br)sc2n1	n	n	46	n	n
Cc1ccc(S(=O)(=O)c2nc(Nc3ccccc3N3CCOCC3)sc2Cl)cc1	n	n	n	n	x
Cc1ccc(OCC(=O)NNC(=O)CSc2ncnc3sc(C)c(C)c23)cc1	n	n	52	n	n
CCOC(=O)[C@@]12CN(C(=O)OC(C)(C)C)CC=C1N(Cc1ccc(OC)cc1)C(=O)[C@H]2CC(=O)NCc1ccc(C)o1	x	x	n	x	x
CC(C)CCCC(C)[C@H]1CCC2C3CC=C4C[C@@H](O)CC[C@]4(C)C3CC[C@@]21C (stereo not given in full)	x	x	n	x	x
CCN(Cc1nc2cc(Cl)ccc2c(=O)[nH]1)C(=O)c1cc2c(s1)CCCCC2	n	x	54	n	34	RORg counter=n
CCOc1ccc(NC(=O)c2cc3c(=O)n(C)c4ccccc4c3n2C)cc1	n	n	41	n	21
COc1cc(NC(=O)c2nccn2C)cc(C(=O)Nc2cccc(C(F)(F)F)c2)c1	n	n	19!	n	15
CC(C)[C@H](NC(=O)[C@@H]1CCCN1)C(=O)N1CCC2CCN(S(=O)(=O)c3ccccc3)CC21 (stereo not given in full)	x	x	n	x	x
O=C(Nc1nnc(-c2ccc(F)cc2)s1)C1CCN(S(=O)(=O)c2ccc(Cl)cc2)CC1	n	n	121	n	n
c1ccc(C2CCC3(CC2)CCC3NCc2cccs2)cc1 (stereo not given)	x	x	n	x	x
c1ccc(CSc2nnc(NC3CCCCC3)s2)cc1	n	x	n	n	x
O=C1CCC[C@H]2C[C@H](NCc3ccc(Cl)cc3)CC[C@]23CCCN13	x	x	n	x	x
COC(=O)[C@]12C[C@H](CC(=O)N3CCCCC3)C(=O)N(Cc3ccccc3)C1=C[C@H](COCc1ccccc1)O[C@@H]2C	x	x	n	x	x
COc1ccc(C(=O)OCc2cc3cccc(C)c3[nH]c2=O)cc1	n	n	58.6	n	26.5
COc1ccc(/C(O)=C2/C(=O)C(=O)N(CC3CCCO3)C2c2cccc(OC)c2)cc1 (stereo not given)	n	n	n	n	x
Cc1ccc(-c2c(C#N)c(N)n(-c3ccccc3C)c(=O)c2C#N)cc1	n	x	n	n	x
COc1ccc(-c2noc(C3CCCN(C(=O)Nc4ccc(C)c(F)c4)C3)n2)cc1 (stereo not given)	x	x	n	x	x
Cn1c(/C(C#N)=C(\O)c2ccc(Br)s2)nc2ccccc21	n	n	39	n	n
SMILES	PG9 binder	NR2E3 ag-1	NR1D1 modulator	NR2E3 ag-2	Rev-erbA confirm	others
CCOC(=O)c1c(NC(=O)CSc2nc3cc(Cl)ccc3s2)sc(C(C)=O)c1C	n	n	65	x	n
COc1ccc(NC(=O)c2cc(-c3ccc4c(c3)OCO4)on2)cc1	n	n	33	n	n
CCC(C)NC(=O)c1ccc2nc(Cc3ccc(OC)cc3)oc2c1 (stereo not given)	n	n	n	n	x
COC(=O)C1CSC(C)(C)C(=O)N1 (stereo not given)	n	n	n	n	x
COc1ccc(C(=O)Nc2ccc3[nH]c(-c4cccc(OC)c4)cc(=O)c3c2)cc1	n	n	51	n	n
O=C1/C(=C\c2cc(Cl)c(O)c(Cl)c2)SC(=S)N1Cc1ccccc1	n	x	67	n	51	RORg counter=n
CC(C)c1ccccc1NC(=O)[C@@H]1CCCN1S(=O)(=O)c1cccc2cccnc12	x	x	n	x	x
COc1ccc(Cn2c(NC(=O)c3ccccc3)nc(Cc3ccccc3)c2-c2ccccc2)c(OC)c1	x	x	n	x	x
CCCCCOc1ccc(NC(=O)CSc2cccc3cccnc23)cc1	n	n	45.7	n	38.9	RORg counter=1.35
COc1ccccc1OCc1ccc(C(=O)Nc2ccccc2)cc1	n	n	n	n	x
CC(C)c1cc(C(C)C)c(S(=O)(=O)N2CCC(c3cn4ccccc4n3)CC2)c(C(C)C)c1	x	x	n	x	x
Cc1cccc(NC(=O)Nc2cnccn2)c1C	n	n	17.7	n	n
Cc1nc(SCC(=O)N(C)Cc2ccco2)c2c(C)c(C)sc2n1	n	n	n	n	x
NC(=O)C1CCN(c2nc(-c3ccc4c(c3)CCO4)cs2)CC1	x	x	n	x	x
Fc1ccc(CSc2ncnc3c2oc2ccccc23)cc1	n	n	290	n	284	RORg counter=n
C=CCn1c(=NC(=O)c2ccco2)sc2cc(C(=O)OC)ccc21	n	n	28	n	35	RORg counter=n
O=c1c2ccccc2ncn1Cc1cccc2ccccc12	n	n	n	n	x
Cc1cc2nc(/C(C#N)=C\c3ccc(-c4ccccc4C(=O)O)o3)[nH]c2cc1C	n	n	42	n	30
C=CCn1c(-c2ccc(S(=O)(=O)N3CCOCC3)cc2)csc1=Nc1ccccc1	n	n	n	n	x
COc1ccc(-c2cc(C(F)(F)F)n3ncc(C(=O)NCC4CCCO4)c3n2)cc1 (stereo not given)	n	x	47	n	22
CC(C)Oc1ccc(-c2csc(N3CCC(C(N)=O)CC3)n2)cc1	x	x	n	x	x
COc1ccc(CN(C2CCCCC2C)S(=O)(=O)c2ccc(S(=O)(=O)N(C)C)cc2)cc1OC (stereo not given)	n	n	n	n	x
CN(C)c1ccc(/C=C(\C#N)C(=O)NCc2ccco2)cc1	x	n	x	x	x
COc1ccc(-c2cc(C(=O)OCC(=O)c3c(N)n(C)c(=O)n(C)c3=O)c3ccccc3n2)cc1	n	n	30.4	n	18.8
CCCC/C=C1/[C@@H](C(C)C)N(Cc2ccc3c(c2)OCO3)C2=N[C@H](c3ccccc3)CC(=O)N21	x	x	n	x	x
SMILES	PG9 binder	NR2E3 ag-1	NR1D1 modulator	NR2E3 ag-2	Rev-erbA confirm	others
Cc1cc2n(n1)C(c1cn(-c3ccccc3)nc1C)Nc1ccccc1-2 (stereo not given)	n	n	28.5	n	n
O=C(NCCc1ccccc1)OCc1cn(Cc2cccc(F)c2F)nn1	x	x	n	x	x
COCCN1C(=O)/C(=C/c2ccc(N3CCCC3)cc2C)SC1=S	n	n	25.4	n	39.1	RORg counter=n
O=C(COc1ccc(Cl)cc1)Nc1cccc(-c2ccc(N3CCOCC3)nn2)c1	n	n	19.6	n	n
COCCn1c(=NC(=O)c2ccco2)sc2cc(C(=O)OC)ccc21	n	n	42	n	38	RORg counter=n
C=CCn1c(=NC(=O)c2ccco2)sc2cc(C(=O)OCC)ccc21	n	n	29	n	23
Cc1ccc2nc(NC(=O)c3ccc4ncsc4c3)sc2c1	n	n	34	n	24
Fc1cccc(CSc2ncnc3c2oc2ccccc23)c1	n	n	122	n	154	RORg counter=6.3
COc1ccc(S[C@]2(C(=O)NCc3ccccc3)CC(=O)N[C@@H]2c2ccc(OC)cc2)cc1	x	x	n	x	x
N#CCCn1cc(/C=C(\C#N)c2nc3ccccc3s2)c(-c2ccc(F)cc2)n1	n	n	45	n	35
